Experiment [1] is described as follows: Binding affinity to 3'-end [alpha32P]dATP labeled tyrT plasmid DNA (unknown origin) assessed as change in band shift at 10 to 50 uM. In outline:
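tyrT DNA fragment incubated with ligand; a control lane received the solvent conditions alone. Samples were run on a native gel, and binding was scored as DNA bands that migrated more slowly than the control.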

The next experiment deals with DNA. Kind of experiment: Binding affinity to [alpha-32P]dATP labeled HexA DNA (unknown origin) at 0.1 to 500 uM by DNase 1 footprinting assay.
The nature of experiment [2]: Binding affinity to [alpha-32P]dATP labeled HexB DNA (unknown origin) at 0.1 to 500 uM by DNase 1 footprinting assay. In outline:
(§1)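 Each radiolabeled fragment (MS2, HexA or HexB) incubated with ligand at 14 concentrations from 500 down to 0.1 μM, then cleaved with DNase I. Gel tracks compared with GA purine markers and solvent-only DNA to find regions of attenuated cleavage as footprints.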

Experiment [3] can be described thus: Binding affinity to [alpha-32P]dATP labeled MS2 DNA (unknown origin) at 0.1 to 500 uM by DNase 1 footprinting assay. The procedure, abridged:
as §1

Experiment [4] in a line: Binding affinity to fluorophore labeled FAM-GTGCAC-dabcyl (unknown origin) assessed as change in melting temperature at 100 uM by fluorescence assay. The procedure, abridged:
(§2)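 Duplexes made from fluorescently labeled oligonucleotides, each carrying the site of interest at its center. Melting run at 0.25 μM duplex DNA in 10 mM sodium phosphate pH 7.4 with 100 mM NaCl. Relative fluorescence was followed against temperature and normalized to the same initial value. First derivatives of the melting profiles were used to read transitions.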

Experiment [5] can be described thus: Binding affinity to ATGGAT MS2 DNA (unknown origin) by DNase 1 footprinting assay. The procedure, abridged:
(§3)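 Radiolabeled MS2, HexA or HexB DNA fragments incubated with ligand at 14 concentrations (500, 400, 300, 200, 100, 80, 60, 40, 20, 10, 5, 1, 0.5, 0.1 μM), then digested with DNase I. Products resolved on gels alongside GA purine markers and solvent-only DNA controls. C50 is the ligand concentration that reduced footprint band intensity by 50%.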

The nature of experiment [6]: Binding affinity to fluorophore labeled FAM-CACGTG-dabcyl (unknown origin) assessed as change in melting temperature at 100 uM by fluorescence assay. The procedure, abridged: as §2
The nature of experiment [7]: Binding affinity to CGCGAT HexB DNA (unknown origin) by DNase 1 footprinting assay. The procedure, abridged:
as §3

Experiment [8] can be described thus: Binding affinity to fluorophore labeled FAM-AATATT-dabcyl (unknown origin) assessed as change in melting temperature at 100 uM by fluorescence assay. The procedure, abridged:
as §2

The nature of experiment [9]: Binding affinity to ACGACT MS2 DNA (unknown origin) by DNase 1 footprinting assay. In outline: as §3
Experiment [10] is described as follows: Binding affinity to GGATAG MS2 DNA (unknown origin) by DNase 1 footprinting assay. In outline: as §3
Experiment [11] can be described thus: Binding affinity to CGTACG HexB DNA (unknown origin) by DNase 1 footprinting assay. The procedure, abridged: as §3
Experiment [12] can be described thus: Binding affinity to TATATA HexB DNA (unknown origin) by DNase 1 footprinting assay. The procedure, abridged: as §3
Experiment [13] can be described thus: Binding affinity to CTCGAG HexB DNA (unknown origin) by DNase 1 footprinting assay. In outline: as §3
Experiment [14] is described as follows: Binding affinity to fluorophore labeled FAM-ACATCT-dabcyl (unknown origin) assessed as change in melting temperature at 100 uM by fluorescence assay. The procedure, abridged: as §2
Experiment [15] is described as follows: Binding affinity to fluorophore labeled FAM-ACATGT-dabcyl (unknown origin) assessed as change in melting temperature at 100 uM by fluorescence assay. The procedure, abridged:
as §2

A short description of experiment [16]: Binding affinity to GACGTA MS2 DNA (unknown origin) by DNase 1 footprinting assay. The procedure, abridged: as §3

Activity calls are given as the source filed them. The rule behind the calls is not given here.

Turning to `COCCOCCOCC(=O)NC[C@H]1C(=O)N(C)C[C@@H](NC(=O)c2nc3ccccc3cc2O)C(=O)NCC(=O)N(C)[C@H]2CSSC[C@@H](C(=O)N1C)N(C)C(=O)CNC(=O)[C@H](NC(=O)c1nc3ccccc3cc1O)CN(C)C(=O)[C@H](CNC(=O)COCCOCCOC)N(C)C2=O`, the outcome in experiment [1] was inactive.

`CS[C@H]1SC[C@H]2C(=O)N(C)[C@@H](C(C)C)C(=O)OC[C@@H](NC(=O)c3cnc4ccccc4n3)C(=O)N[C@@H](C)C(=O)N(C)[C@@H]1C(=O)N(C)[C@@H](C(C)C)C(=O)OC[C@@H](NC(=O)c1cnc3ccccc3n1)C(=O)N[C@@H](C)C(=O)N2C`: the result (in [1]; in the experiment on DNA; in experiment [2]; in [3]) was Active.

Usually ΔTm stands for the change in melting temperature against a reference sample. Turning to `CSC[C@H]1C(=O)N(C)C[C@@H](NC(=O)c2nc3ccccc3cc2O)C(=O)NCC(=O)N(C)[C@H]2CSSC[C@@H](C(=O)N1C)N(C)C(=O)CNC(=O)[C@H](NC(=O)c1nc3ccccc3cc1O)CN(C)C(=O)[C@H](CSC)N(C)C2=O`, the outcome in [1] was Active. The ΔTm in [4] was 0.7 °C; in experiment [6] it was 7.6 °C; in experiment [8], 1.4 °C; in experiment [14], 2.2 °C; in experiment [15], 4.5 °C. Besides, the C50 in experiment [5] was found to be 110 µM; in experiment [7], 22 µM; in [9] it was 102 µM; in [10], 131 µM; in experiment [11], 13 µM; in [12], 28 µM. For the same compound, the C50 in experiment [13] came out at 17 µM; in experiment [16] it was 95 µM.
